Experimental data from ChEMBL document CHEMBL2346521, “Synthesis, structure-activity relationship studies, and identification of novel 5,6,7,8-tetrahydroimidazo[1,5-a]pyrazine derivatives as dual orexin receptor antagonists. Part 1” (Bioorg Med Chem Lett, 2013).

Experiments:
[1] = molecular target: T1, Orexin/Hypocretin receptor type 1 (Homo sapiens, UniProt O43613); experiment: Antagonist activity at human OX1 receptor expressed in CHO cells assessed as inhibition of orexin A-induced calcium influx by FLIPR assay; type: functional, cell-based
T1 sequence (O43613 whole entry): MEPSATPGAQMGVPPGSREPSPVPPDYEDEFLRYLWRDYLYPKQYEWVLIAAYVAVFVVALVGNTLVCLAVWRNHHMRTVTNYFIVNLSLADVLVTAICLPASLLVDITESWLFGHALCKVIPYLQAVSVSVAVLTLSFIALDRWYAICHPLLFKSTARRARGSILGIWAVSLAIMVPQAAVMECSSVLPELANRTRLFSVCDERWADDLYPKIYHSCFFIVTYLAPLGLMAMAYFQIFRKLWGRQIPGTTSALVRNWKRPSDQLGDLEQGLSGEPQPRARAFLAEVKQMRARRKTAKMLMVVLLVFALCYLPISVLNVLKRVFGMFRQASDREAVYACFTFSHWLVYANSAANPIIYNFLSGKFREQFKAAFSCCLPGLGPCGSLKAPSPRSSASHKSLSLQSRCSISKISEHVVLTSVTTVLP
Procedure, shortened: (§1)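 CHO cells stably expressing human OX1R or OX2R, loaded at 37 °C, 5% CO₂ with the calcium dye fluo-3 AM, then washed. Antagonist added at a range of concentrations before an approximately EC₈₀ orexin A challenge. Ca²⁺ mobilization read by FLIPR. IC₅₀ taken as the concentration giving 50% inhibition of the orexin A-induced calcium response, reported in nM.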

Orexin receptor type 2 = molecular target: T2, Orexin receptor type 2 (Homo sapiens, UniProt O43614); experiment: Antagonist activity at human OX2 receptor expressed in CHO cells assessed as inhibition of orexin A-induced calcium influx by FLIPR assay; type: functional, cell-based; procedure, shortened: as §1
T2 sequence (O43614 whole entry): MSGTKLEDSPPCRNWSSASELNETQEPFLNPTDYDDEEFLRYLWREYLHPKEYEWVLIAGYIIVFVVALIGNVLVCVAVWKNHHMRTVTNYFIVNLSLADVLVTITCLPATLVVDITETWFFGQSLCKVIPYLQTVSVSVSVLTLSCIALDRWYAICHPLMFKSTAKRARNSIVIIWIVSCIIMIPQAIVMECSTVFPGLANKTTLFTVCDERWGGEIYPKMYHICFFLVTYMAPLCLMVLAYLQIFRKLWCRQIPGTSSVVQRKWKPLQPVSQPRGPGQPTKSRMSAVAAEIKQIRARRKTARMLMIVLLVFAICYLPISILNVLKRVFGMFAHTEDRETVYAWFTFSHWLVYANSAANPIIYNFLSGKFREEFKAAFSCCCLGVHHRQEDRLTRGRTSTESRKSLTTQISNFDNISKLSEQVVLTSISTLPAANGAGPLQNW

[2] = Plasma protein binding in human; type: ADME, cell-free; settings: read-out: PPB
[3] = Drug uptake in Wistar rat brain at 100 mg/kg, po after 3 hrs; type: ADME, organism-based; design: dose 100 mg/kg, route oral; settings: read-out: Drug uptake
Procedure, shortened: (§2)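 Male Wistar rats dosed orally at 100 mg/kg. Brain and plasma sampled 3 h after dosing. Total compound levels given as nM and as ng/g (brain) or ng/ml (plasma). Brain/plasma ratio calculated from these total concentrations.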

[4] = Ratio of drug level in brain to plasma in Wistar rat at 100 mg/kg, po after 3 hrs; type: ADME, organism-based; design: dose 100 mg/kg, route oral; settings: read-out: BPR; procedure, shortened: as §2
[5] = Plasma concentration in Wistar rat at 100 mg/kg, po after 3 hrs; type: ADME, organism-based; design: dose 100 mg/kg, route oral; procedure, shortened: as §2

Structure (SMILES) | IC50 [1] | IC50 (Orexin receptor type 2) | fraction unbound [2] | concentration at 3 h [3] | Kp at 3 h [4] | concentration at 3 h [5]
CCCc1nc(CC)n2c1C(CCc1ccc(C(F)(F)F)cc1)N([C@@H](C(=O)NC)c1ccccc1)CC2 (stereo partly specified) | > 10000 nM | 225 nM | – | – | – | –
CCc1nc(C(C)C)c2n1CCN([C@@H](C(=O)NC)c1ccccc1)C2CCc1ccc(C(F)(F)F)cc1 (stereo partly specified) | > 10000 nM | 2900 nM | – | – | – | –
CCc1nc(C2CC2)c2n1CCN([C@@H](C(=O)NC)c1ccccc1)[C@H]2CCc1ccc(C(F)(F)F)cc1 | 4170 nM | 29 nM | – | – | – | –
CCc1nc(Cl)c2n1CCN([C@@H](C(=O)NC)c1ccccc1)[C@H]2CCc1ccc(C(F)(F)F)cc1 | 40 nM | 9 nM | 0.01 | 303 nM | 0.07 | 4210 nM
CCc1nc(Cl)c2n1CCN([C@@H](C(=O)NC)c1ccccc1)[C@@H]2CCc1ccc(C(F)(F)F)cc1 | 283 nM | 107 nM | – | – | – | –
CCc1nc(C(F)(F)F)c2n1CCN([C@@H](C(=O)NC)c1ccccc1)[C@H]2CCc1ccc(C(F)(F)F)cc1 | 1070 nM | 11 nM | – | – | – | –
CCc1nc(SC)c2n1CCN([C@@H](C(=O)NC)c1ccccc1)[C@H]2CCc1ccc(C(F)(F)F)cc1 | 85 nM | 14 nM | – | – | – | –
CCc1nc(C(=O)NC)c2n1CCN([C@@H](C(=O)NC)c1ccccc1)C2CCc1ccc(C(F)(F)F)cc1 (stereo partly specified) | 492 nM | 38 nM | – | – | – | –
CCc1nc(C(=O)N(C)C)c2n1CCN([C@@H](C(=O)NC)c1ccccc1)C2CCc1ccc(C(F)(F)F)cc1 (stereo partly specified) | 344 nM | 111 nM | – | – | – | –
CNC(=O)[C@@H](c1ccccc1)N1CCn2c(C)nc(Cl)c2[C@@H]1CCc1ccc(C(F)(F)F)cc1 | 90 nM | 13 nM | – | – | – | –
CCCc1nc(Cl)c2n1CCN([C@@H](C(=O)NC)c1ccccc1)[C@H]2CCc1ccc(C(F)(F)F)cc1 | 459 nM | 60 nM | – | – | – | –
CNC(=O)[C@@H](c1ccccc1)N1CCn2c(C(C)C)nc(Cl)c2[C@@H]1CCc1ccc(C(F)(F)F)cc1 | 313 nM | 11 nM | – | – | – | –
CNC(=O)[C@@H](c1ccccc1)N1CCn2c(C3CC3)nc(Cl)c2[C@@H]1CCc1ccc(C(F)(F)F)cc1 | 31 nM | 9 nM | 0.01 | 385 nM | 0.06 | 6400 nM
CNC(=O)[C@@H](c1ccccc1)N1CCn2c(CC3CC3)nc(Cl)c2[C@@H]1CCc1ccc(C(F)(F)F)cc1 | 1430 nM | 35 nM | – | – | – | –
CCc1nc(C)c2n1CCN([C@@H](C(=O)NC)c1ccccc1)C2CCc1ccc(C(F)(F)F)cc1 (mixture of isomers) | > 10000 nM | 24 nM | – | – | – | –
CCc1nc(CC)n2c1C(CCc1ccc(C(F)(F)F)cc1)N([C@@H](C(=O)NC)c1ccccc1)CC2 (mixture of isomers) | > 10000 nM | 20 nM | – | – | – | –
CCc1nc(I)c2n1CCN([C@@H](C(=O)NC)c1ccccc1)C2CCc1ccc(C(F)(F)F)cc1 (mixture of isomers) | 717 nM | 23 nM | – | – | – | –
CCc1nc(OC)c2n1CCN([C@@H](C(=O)NC)c1ccccc1)C2CCc1ccc(C(F)(F)F)cc1 (mixture of isomers) | 134 nM | 73 nM | – | – | – | –
CCOc1nc(CC)n2c1C(CCc1ccc(C(F)(F)F)cc1)N([C@@H](C(=O)NC)c1ccccc1)CC2 (mixture of isomers) | 3980 nM | 2750 nM | – | – | – | –
CCc1nc(C#N)c2n1CCN([C@@H](C(=O)NC)c1ccccc1)C2CCc1ccc(C(F)(F)F)cc1 (mixture of isomers) | 537 nM | 10 nM | – | – | – | –
CCc1nc(C(N)=O)c2n1CCN([C@@H](C(=O)NC)c1ccccc1)C2CCc1ccc(C(F)(F)F)cc1 (mixture of isomers) | > 10000 nM | 194 nM | – | – | – | –
CNC(=O)[C@@H](c1ccccc1)N1CCn2c(COC)nc(Cl)c2[C@@H]1CCc1ccc(C(F)(F)F)cc1 (mixture of isomers) | 1650 nM | 25 nM | – | – | – | –
CCc1ncc2n1CCN([C@@H](C(=O)NC)c1ccccc1)C2CCc1ccc(C(F)(F)F)cc1 (mixture of isomers) | > 10000 nM | 194 nM | – | – | – | –
C=Cc1nc(CC)n2c1C(CCc1ccc(C(F)(F)F)cc1)N([C@@H](C(=O)NC)c1ccccc1)CC2 (single isomer, unassigned) | 150 nM | 23 nM | – | – | – | –
